Laboratory results from ChEMBL document CHEMBL1155540, “The discovery and SAR of indoline-3-carboxamides--a new series of 5-HT6 antagonists” (Bioorg Med Chem Lett, 2010).

Key:
[1] = molecular target: 5-hydroxytryptamine receptor 6 (Homo sapiens, UniProt P50406); test: Displacement of [3H]LSD from human 5HT6 receptor expressed in CHO cells
[2] = molecular target: Voltage-gated inwardly rectifying potassium channel KCNH2 (Homo sapiens, UniProt Q12809); test: Displacement of [3H]dofetolide from human ERG channel in HEK293 cells; assay type: cell-based
Method in brief: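 Affinity for cardiac K+ channel determined by displacement of tritiated dofetolide in membrane homogenate from HEK-293 cells expressing hERG channel; reported as pKi.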

Homo sapiens = organism: Homo sapiens; test: Plasma protein binding in human; conditions: read-out: PPB (converted)
[3] = Clearance in Wistar rat at 1 mg/kg, iv; assay type: ADME, organism-based; parameters: dose 1 mg/kg, route intravenous; conditions: in vivo
Method in brief: (§1)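 Male Wistar rats dosed 1 mg/kg iv or 10 mg/kg po; vehicle 5% DMA / 95% saline. Plasma pharmacokinetic parameters derived and given as mean with SD.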

Hepatocyte [4] = test: Intrinsic clearance in human hepatocytes; assay type: ADME, cell-based, Liver
[5] = Elimination half life in Wistar rat at 1 mg/kg, iv; assay type: ADME, organism-based; parameters: dose 1 mg/kg, route intravenous; conditions: in vivo, read-out: beta t1/2 (converted)
Method in brief: as §1

[6] = Intrinsic clearance in rat liver microsome measured per mg of protein; assay type: ADME; conditions: liver microsomes
[7] = Permeability from basolateral to apical side of the human Caco-2 membrane; assay type: ADME, cell-based; conditions: read-out: permeability
[8] = Permeability from apical to basolateral side of the human Caco-2 membrane; assay type: ADME, cell-based; conditions: read-out: permeability
[9] = Volume of distribution at steady state in Wistar rat at 1 mg/kg, iv; assay type: ADME, organism-based; parameters: dose 1 mg/kg, route intravenous; conditions: in vivo, read-out: Vdss
Method in brief: as §1

Hepatocyte [10] = test: Intrinsic clearance in rat hepatocytes; assay type: ADME, cell-based, Liver
[11] = Plasma protein binding in rat; conditions: read-out: PPB (converted)
[12] = Oral bioavailability in Wistar rat at 10 mg/kg; assay type: ADME, organism-based; conditions: in vivo
Method in brief: as §1

[13] = Intrinsic clearance in human liver microsome measured per mg of protein; assay type: ADME; conditions: liver microsomes

Chain of 5-hydroxytryptamine receptor 6 (P50406 whole entry): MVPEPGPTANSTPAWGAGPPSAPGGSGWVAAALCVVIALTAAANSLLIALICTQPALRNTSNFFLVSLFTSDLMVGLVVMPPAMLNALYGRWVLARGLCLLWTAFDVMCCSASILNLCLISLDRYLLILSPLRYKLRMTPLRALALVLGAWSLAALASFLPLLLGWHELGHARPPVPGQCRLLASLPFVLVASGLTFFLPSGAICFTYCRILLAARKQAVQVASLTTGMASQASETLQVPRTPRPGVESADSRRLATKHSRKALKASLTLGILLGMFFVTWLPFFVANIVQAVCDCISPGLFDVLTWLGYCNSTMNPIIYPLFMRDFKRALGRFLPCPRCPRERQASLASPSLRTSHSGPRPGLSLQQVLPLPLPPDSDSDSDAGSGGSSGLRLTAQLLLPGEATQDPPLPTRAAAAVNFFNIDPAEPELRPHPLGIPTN
Chain of Voltage-gated inwardly rectifying potassium channel KCNH2 (Q12809 whole entry): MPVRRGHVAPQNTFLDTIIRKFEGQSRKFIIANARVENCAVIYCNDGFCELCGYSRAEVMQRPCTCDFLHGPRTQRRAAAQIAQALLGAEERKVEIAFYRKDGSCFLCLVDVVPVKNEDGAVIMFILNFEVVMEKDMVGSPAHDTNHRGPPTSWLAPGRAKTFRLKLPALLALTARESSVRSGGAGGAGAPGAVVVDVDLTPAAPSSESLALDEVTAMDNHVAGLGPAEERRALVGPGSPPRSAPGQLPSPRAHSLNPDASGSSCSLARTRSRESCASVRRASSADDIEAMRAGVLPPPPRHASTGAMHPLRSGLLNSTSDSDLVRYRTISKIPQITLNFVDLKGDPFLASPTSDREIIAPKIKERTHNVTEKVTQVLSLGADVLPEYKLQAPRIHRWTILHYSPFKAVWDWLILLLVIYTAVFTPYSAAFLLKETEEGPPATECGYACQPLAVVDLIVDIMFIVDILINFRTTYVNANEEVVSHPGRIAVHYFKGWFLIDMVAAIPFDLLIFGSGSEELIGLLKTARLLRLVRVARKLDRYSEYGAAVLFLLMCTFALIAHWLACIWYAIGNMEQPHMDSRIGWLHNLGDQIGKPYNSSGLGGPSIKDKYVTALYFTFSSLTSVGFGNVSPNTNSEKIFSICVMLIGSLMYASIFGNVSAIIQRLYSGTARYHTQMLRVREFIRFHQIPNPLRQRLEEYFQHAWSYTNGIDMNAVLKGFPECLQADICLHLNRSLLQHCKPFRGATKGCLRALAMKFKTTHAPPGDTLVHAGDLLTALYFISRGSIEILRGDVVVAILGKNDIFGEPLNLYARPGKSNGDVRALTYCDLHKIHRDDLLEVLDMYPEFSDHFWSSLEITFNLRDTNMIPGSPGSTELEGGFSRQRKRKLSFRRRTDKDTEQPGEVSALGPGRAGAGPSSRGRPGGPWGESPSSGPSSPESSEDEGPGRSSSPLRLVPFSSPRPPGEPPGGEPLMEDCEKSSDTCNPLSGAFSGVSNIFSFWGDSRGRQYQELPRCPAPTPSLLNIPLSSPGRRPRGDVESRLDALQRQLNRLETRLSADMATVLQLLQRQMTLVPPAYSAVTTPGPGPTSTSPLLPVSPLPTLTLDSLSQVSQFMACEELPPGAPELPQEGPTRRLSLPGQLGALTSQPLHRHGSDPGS

COc1cccc(N2CCN(C(=O)C3CN(S(=O)(=O)c4ccc(OC)c5ccccc45)c4ccccc43)CC2)c1 (racemic)
Ki [1]: 63.1 nM

COc1ccc(S(=O)(=O)N2CC(C(=O)N3CC(N)C3)c3ccccc32)c2ccccc12 (racemic)
Ki [1]: 158 nM

CN1CCC(N(C)C(=O)C2CN(S(=O)(=O)c3ccc4c(c3)OCCO4)c3ccccc32)CC1 (racemic)
Ki [1]: 50.1 nM

CN1CCC(N(C)C(=O)C2CN(S(=O)(=O)c3cccc4nsnc34)c3ccccc32)CC1 (racemic)
Ki [1]: 126 nM

CN1CCC(N(C)C(=O)C2CN(S(=O)(=O)c3cccc4c(Cl)cccc34)c3ccccc32)CC1 (racemic)
Ki [1]: 5.01 nM

COc1ccc(S(=O)(=O)N2CC(C(=O)NC3CCN(Cc4ccccc4)CC3)c3ccccc32)c2ccccc12 (racemic)
Ki [1]: 50.1 nM

COc1ccc(S(=O)(=O)N2CC(C(=O)NCCCN3CCOCC3)c3ccccc32)c2ccccc12 (racemic)
Ki [1]: 31.6 nM

COc1ccc(S(=O)(=O)N2CC(C(=O)N(C)C3CCN(C)CC3)c3ccccc32)c2ccccc12 (racemic)
Ki [1]: 7.94 nM

Cc1cnc2c(S(=O)(=O)N3CC(C(=O)N(C)C4CCN(C)CC4)c4ccccc43)cccc2c1 (racemic)
Ki [1]: 316 nM

COc1ccc(S(=O)(=O)N2CC(C(=O)N(C)C3CCN(C)CC3)c3ccccc32)c(C)c1C (racemic)
Ki [1]: 100 nM

COc1ccc(S(=O)(=O)N2CC(C(=O)NCCCn3ccnc3)c3ccccc32)c2ccccc12 (racemic)
Ki [1]: 79.4 nM

CN1CCC(N(C)C(=O)C2CN(S(=O)(=O)c3ccc(OC(F)(F)F)cc3)c3ccccc32)CC1 (racemic)
Ki [1]: 20 nM

COc1ccc(S(=O)(=O)N2CC(C(=O)NC3CCN(C)CC3)c3ccccc32)c2ccccc12 (racemic)
Ki [1]: 25.1 nM

CN1CCC(N(C)C(=O)C2CN(S(=O)(=O)c3ccccc3)c3ccccc32)CC1 (racemic)
Ki [1]: 316 nM

CN1CCC(N(C)C(=O)C2CN(S(=O)(=O)c3cccc(-c4ccccc4)c3)c3ccccc32)CC1 (racemic)
Ki [1]: 31.6 nM

COc1ccc(S(=O)(=O)N2CC(C(=O)NC3CC4CCC(C3)N4C)c3ccccc32)c2ccccc12 (racemic)
Ki [1]: 31.6 nM

CN1CCC(N(C)C(=O)C2CN(S(=O)(=O)c3ccc4ccccc4c3)c3ccccc32)CC1 (racemic)
Ki [1]: 25.1 nM

COc1ccc(S(=O)(=O)N2C[C@H](C(=O)N3CCCNCC3)c3ccccc32)c2ccccc12
Ki [2]: 1260 nM | fraction unbound (Homo sapiens): 0.006 | clearance [3]: 16.5 mL/min/kg | CL (Hepatocyte [4]): 7 µL/min | half-life [5]: 1.9 h | microsomal CLint [6]: 105 µL/min/mg | Papp B→A [7]: 4.7 ×10⁻⁶ cm/s | Papp A→B [8]: < 2.2 ×10⁻⁶ cm/s | Vd [9]: 1.9 L/kg | CL (Hepatocyte [10]): 11 µL/min | fraction unbound [11]: 0.029 | bioavailability [12]: 23.5% | microsomal CLint [13]: 69 µL/min/mg

CN1CCC(N(C)C(=O)C2CN(S(=O)(=O)c3ccc(C(F)(F)F)cc3)c3ccccc32)CC1 (racemic)
Ki [1]: 25.1 nM

CN1CCC(N(C)C(=O)C2CN(S(=O)(=O)c3cccc4ccccc34)c3ccccc32)CC1 (racemic)
Ki [1]: 31.6 nM

CCN(CC)CCNC(=O)C1CN(S(=O)(=O)c2ccc(OC)c3ccccc23)c2ccccc21 (racemic)
Ki [1]: 20 nM

COc1ccc(S(=O)(=O)N2CC(C(=O)N3CC(CN)C3)c3ccccc32)c2ccccc12 (racemic)
Ki [1]: 79.4 nM

COc1ccc(S(=O)(=O)N2CC(C(=O)N3CCNCC3)c3ccccc32)c2ccccc12 (racemic)
Ki [1]: 7.94 nM

COc1cc(C)c(S(=O)(=O)N2CC(C(=O)N(C)C3CCN(C)CC3)c3ccccc32)c(C)c1C (racemic)
Ki [1]: 100 nM

CN1CCC(N(C)C(=O)C2CN(S(=O)(=O)c3cccs3)c3ccccc32)CC1 (racemic)
Ki [1]: 316 nM

CN1CCC(N(C)C(=O)C2CN(S(=O)(=O)c3cccc(C(F)(F)F)c3)c3ccccc32)CC1 (racemic)
Ki [1]: 25.1 nM

Cc1c(S(=O)(=O)N2CC(C(=O)N(C)C3CCN(C)CC3)c3ccccc32)sc2ccc(Cl)cc12 (racemic)
Ki [1]: 63.1 nM

CN1CCC(N(C)C(=O)C2CN(S(=O)(=O)c3ccc(-c4ccccc4)cc3)c3ccccc32)CC1 (racemic)
Ki [1]: 126 nM

COc1ccc(S(=O)(=O)N2CC(C(=O)N3CCCNCC3)c3ccccc32)c2ccccc12 (racemic)
Ki [1]: 1.26 nM

CCN(CC)CCCNC(=O)C1CN(S(=O)(=O)c2ccc(OC)c3ccccc23)c2ccccc21 (racemic)
Ki [1]: 79.4 nM
